Results: ChEMBL document CHEMBL3877264, “Quinolidene-rhodanine conjugates: Facile synthesis and biological evaluation” (Eur J Med Chem, 2017)
≈ marks a conversion by molar mass, not a printed value.

How the values were obtained:
Assay type in all cases: functional
[1] = test system: Mycobacterium tuberculosis; assay: Growth inhibition of Mycobacterium bovis BCG ATCC 35743 at dormant stage at 30 ug/ml measured after 12 days by nitrate reductase dye based two fold dilution method relative to control; details: BCG str. ATCC 35743, 288 h, read-out: GI
Summary of the method: (§1)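 M. bovis BCG was grown in Dubos medium and assayed in Mycobacterium pheli minimal medium (pH 6.6), with compounds from DMSO stocks. Incubation lasted 8 days for active and 12 days for dormant cultures. Viability was read by nitrate reductase at 540 nm against cell-free blanks, with vehicle set as 100% growth. Primary screen was at 30, 10 and 3 µg/ml, in triplicate, mean ± SD. MIC was taken from dose-response curves.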

[2] = test system: Escherichia coli; assay: Antibacterial activity against Escherichia coli NCIM 2688 measured after 8 hrs; details: NCIM 2688, 8 h
Summary of the method: (§2)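 Bacteria grown in LB at 37 °C and 180 rpm to OD 1. Compounds added to wells, then 0.1% inoculum of 1 OD culture (620 nm). Growth read as OD at 620 nm after 8 h for gram-negative and after 12 h for gram-positive strains.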

[3] = test system: Bacillus subtilis; assay: Antibacterial activity against Bacillus subtilis NCIM 2079 measured after 12 hrs; details: NCIM 2079, 12 h; summary of the method: as §2
[4] = test system: Pseudomonas fluorescens; assay: Antibacterial activity against Pseudomonas fluorescens NCIM 2036 measured after 8 hrs; details: NCIM 2036, 8 h; summary of the method: as §2
[5] = test system: Bacillus subtilis; assay: Growth inhibition of Bacillus subtilis NCIM 2079 at 10 ug/ml measured after 12 hrs relative to control; details: NCIM 2079, 12 h, read-out: GI; summary of the method: as §2
[6] = test system: Staphylococcus aureus; assay: Growth inhibition of Staphylococcus aureus NCIM 2010 at 3 ug/ml measured after 12 hrs relative to control; details: NCIM 2010, 12 h, read-out: GI; summary of the method: as §2
[7] = test system: Staphylococcus aureus; assay: Growth inhibition of Staphylococcus aureus NCIM 2010 at 10 ug/ml measured after 12 hrs relative to control; details: NCIM 2010, 12 h, read-out: GI; summary of the method: as §2
[8] = test system: Aspergillus niger; assay: Antifungal activity against Aspergillus niger NCIM 1196 by standard agar method
Summary of the method: (§3)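 MICs determined by standard agar method; DMSO as solvent control.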

[9] = test system: Mycobacterium tuberculosis; assay: Growth inhibition of Mycobacterium bovis BCG ATCC 35743 at dormant stage measured after 12 days by nitrate reductase dye based two fold dilution method; details: BCG str. ATCC 35743, 288 h; summary of the method: as §1
[10] = test system: Mycobacterium tuberculosis; assay: Growth inhibition of Mycobacterium tuberculosis H37Ra ATCC 25177 at dormant stage measured after 12 days by XTT dye based two fold dilution method; details: H37Ra ATCC 25177, 288 h
Summary of the method: (§4)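 MTB H37Ra was grown in Dubos medium, then exposed in Mycobacterium pheli minimal medium (pH 6.6) to compounds dissolved in DMSO. The assay ended on day 8 (active) or day 12 (dormant). Viable cells were measured by XTT reduction menadione assay at 470 nm, blank-corrected, relative to vehicle control. Triplicates were expressed as mean ± SD. MIC came from dose-response curves.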

[11] = test system: Escherichia coli; assay: Growth inhibition of Escherichia coli NCIM 2688 at 30 ug/ml measured after 8 hrs relative to control; details: NCIM 2688, 8 h, read-out: GI; summary of the method: as §2
[12] = test system: Mycobacterium tuberculosis; assay: Growth inhibition of Mycobacterium bovis BCG ATCC 35743 at dormant stage at 3 ug/ml measured after 12 days by nitrate reductase dye based two fold dilution method relative to control; details: BCG str. ATCC 35743, 288 h, read-out: GI; summary of the method: as §1
[13] = test system: Aspergillus flavus; assay: Antifungal activity against Aspergillus flavus NCIM 539 by standard agar method; summary of the method: as §3
[14] = test system: Pseudomonas fluorescens; assay: Growth inhibition of Pseudomonas fluorescens NCIM 2036 at 3 ug/ml measured after 8 hrs relative to control; details: NCIM 2036, 8 h, read-out: GI; summary of the method: as §2
[15] = test system: Bacillus subtilis; assay: Growth inhibition of Bacillus subtilis NCIM 2079 at 30 ug/ml measured after 12 hrs relative to control; details: NCIM 2079, 12 h, read-out: GI; summary of the method: as §2
[16] = Antifungal activity against Fusarium oxysporum NCIM 1332 by standard agar method; summary of the method: as §3
[17] = test system: Mycobacterium tuberculosis; assay: Growth inhibition of Mycobacterium bovis BCG ATCC 35743 at dormant stage at 10 ug/ml measured after 12 days by nitrate reductase dye based two fold dilution method relative to control; details: BCG str. ATCC 35743, 288 h, read-out: GI; summary of the method: as §1
[18] = test system: Pseudomonas fluorescens; assay: Growth inhibition of Pseudomonas fluorescens NCIM 2036 at 10 ug/ml measured after 8 hrs relative to control; details: NCIM 2036, 8 h, read-out: GI; summary of the method: as §2
[19] = test system: Mycobacterium tuberculosis; assay: Growth inhibition of Mycobacterium tuberculosis H37Ra ATCC 25177 at active stage measured after 8 days by XTT dye based two fold dilution method; details: H37Ra ATCC 25177, 192 h; summary of the method: as §4
[20] = test system: Escherichia coli; assay: Growth inhibition of Escherichia coli NCIM 2688 at 10 ug/ml measured after 8 hrs relative to control; details: NCIM 2688, 8 h, read-out: GI; summary of the method: as §2
[21] = test system: Staphylococcus aureus; assay: Antibacterial activity against of Staphylococcus aureus NCIM 2010 measured after 12 hrs; details: NCIM 2010, 12 h; summary of the method: as §2
[22] = test system: Escherichia coli; assay: Growth inhibition of Escherichia coli NCIM 2688 at 3 ug/ml measured after 8 hrs relative to control; details: NCIM 2688, 8 h, read-out: GI; summary of the method: as §2
[23] = test system: Bacillus subtilis; assay: Growth inhibition of Bacillus subtilis NCIM 2079 at 3 ug/ml measured after 12 hrs relative to control; details: NCIM 2079, 12 h, read-out: GI; summary of the method: as §2
[24] = test system: Mycobacterium tuberculosis; assay: Growth inhibition of Mycobacterium bovis BCG ATCC 35743 at active stage measured after 8 days by nitrate reductase dye based two fold dilution method; details: BCG str. ATCC 35743, 192 h; summary of the method: as §1
[25] = test system: Staphylococcus aureus; assay: Growth inhibition of Staphylococcus aureus NCIM 2010 at 30 ug/ml measured after 12 hrs relative to control; details: NCIM 2010, 12 h, read-out: GI; summary of the method: as §2
[26] = test system: Pseudomonas fluorescens; assay: Growth inhibition of Pseudomonas fluorescens NCIM 2036 at 30 ug/ml measured after 8 hrs relative to control; details: NCIM 2036, 8 h, read-out: GI; summary of the method: as §2
[27] = test system: Candida albicans; assay: Antifungal activity against Candida albicans NCIM 3471 by standard agar method; summary of the method: as §3
[28] = Antifungal activity against Cryptococcus neoformans NCIM 576 by standard agar method; summary of the method: as §3

Row | SMILES | inhibition of growth at 30 µg/mL [1] [%] | MIC [2] [µg/mL] | MIC [3] [µg/mL] | MIC [4] [µg/mL] | inhibition of growth at 10 µg/mL [5] [%] | inhibition of growth at 3 µg/mL [6] [%] | inhibition of growth at 10 µg/mL [7] [%] | MIC [8] [µg/mL] | IC50 [9] [µg/mL] | IC90 [9] [µg/mL] | IC50 [10] [µg/mL] | IC90 [10] [µg/mL] | inhibition of growth at 30 µg/mL [11] [%] | inhibition of growth at 3 µg/mL [12] [%] | MIC [13] [µg/mL] | inhibition of growth at 3 µg/mL [14] [%] | inhibition of growth at 30 µg/mL [15] [%] | MIC [16] [µg/mL] | inhibition of growth at 10 µg/mL [17] [%] | MIC [21] [µg/mL] | other results
1 | CCOc1ccc2nc(Cl)c(/C=C3\SC(=S)N(CC(=O)O)C3=O)cc2c1 | 9.17 | > 30 | > 30 | > 30 | -0.253 | 2.94 | -13.4 | 125 (≈ 306 µM) | > 30 | > 30 | > 30 | > 30 | 71.9 | 26.3 | 100 (≈ 245 µM) | -5.49 | -2.41 | 150 (≈ 367 µM) | 24.8 | > 30 | inhibition of growth at 10 µg/mL [18]: 24.4%; IC50 [19]: > 30 µg/mL; IC90 [19]: > 30 µg/mL; inhibition of growth at 10 µg/mL [20]: 18.5%; inhibition of growth at 3 µg/mL [22]: 5.91%; inhibition of growth at 3 µg/mL [23]: -12.7%; IC50 [24]: > 30 µg/mL; IC90 [24]: > 30 µg/mL; inhibition of growth at 30 µg/mL [25]: -9.57%; inhibition of growth at 30 µg/mL [26]: 4.87%
2 | Clc1ccc(COC(Cn2ccnc2)c2ccc(Cl)cc2Cl)c(Cl)c1 (stereo unspecified) [MICONAZOLE] |  |  |  |  |  |  |  | 25 (≈ 60.1 µM) |  |  |  |  |  |  | 12.5 (≈ 30 µM) |  |  | 25 (≈ 60.1 µM) |  |  | MIC [27]: 25 µg/mL (≈ 60.1 µM); MIC [28]: 25 µg/mL (≈ 60.1 µM)
3 | COc1ccc2nc(Cl)c(/C=C3\SC(=S)N(CC(=O)O)C3=O)cc2c1 | 32 | > 30 | > 30 | > 30 | -37.3 | -29.3 | -25.4 |  | > 30 | > 30 | > 30 | > 30 | -50.9 | 6.02 | 200 (≈ 507 µM) | -4.12 | -33.3 | 125 (≈ 317 µM) | 27.3 | > 30 | MIC [27]: 150 µg/mL (≈ 380 µM); MIC [28]: 150 µg/mL (≈ 380 µM); inhibition of growth at 10 µg/mL [18]: 0.664%; IC50 [19]: > 30 µg/mL; IC90 [19]: > 30 µg/mL; inhibition of growth at 10 µg/mL [20]: -19.5%; inhibition of growth at 3 µg/mL [22]: -23.7%; inhibition of growth at 3 µg/mL [23]: -37%; IC50 [24]: > 30 µg/mL; IC90 [24]: > 30 µg/mL; inhibition of growth at 30 µg/mL [25]: -35.7%; inhibition of growth at 30 µg/mL [26]: -6.43%
4 | CC1(C)S[C@@H]2[C@H](NC(=O)[C@H](N)c3ccccc3)C(=O)N2[C@H]1C(=O)O [AMPICILLIN] |  | 0.41 (≈ 1.17 µM) | 5.89 (≈ 16.9 µM) | 2.83 (≈ 8.1 µM) |  |  |  |  |  |  |  |  |  |  |  |  |  |  |  | 0.12 (≈ 0.343 µM) | 
5 | COc1ccc2cc(/C=C3\SC(=S)N(CCC(=O)O)C3=O)c(Cl)nc2c1 | 11.3 | > 30 | > 30 | > 30 | -0.582 | -13 | -12.1 | 200 (≈ 489 µM) | > 30 | > 30 | > 30 | > 30 | 6.84 | 14.1 | 100 (≈ 245 µM) | -62.2 | 0.458 |  | 16.9 | > 30 | MIC [27]: 150 µg/mL (≈ 367 µM); MIC [28]: 150 µg/mL (≈ 367 µM); inhibition of growth at 10 µg/mL [18]: -3.31%; IC50 [19]: > 30 µg/mL; IC90 [19]: > 30 µg/mL; inhibition of growth at 10 µg/mL [20]: 13.7%; inhibition of growth at 3 µg/mL [22]: 2.29%; inhibition of growth at 3 µg/mL [23]: -3.95%; IC50 [24]: > 30 µg/mL; IC90 [24]: > 30 µg/mL; inhibition of growth at 30 µg/mL [25]: -17.3%; inhibition of growth at 30 µg/mL [26]: -33.9%
